Most compounds without a hit are left out; they make up all but 2.2% or so of the library.
DNMT1 block – inhibitors of human DNMT1 | P26358 | DNMT1 molecular beacon, Hinp1I cleavage, fluorescence | inhibition (reported as % activation of signal), % at 10 µM | 360,000 tested, 0.83% active; in the data active = inhibition above about 50%
Scp1 inh – inhibitors of human Scp-1 phosphatase; Q9GZU7; Recombinant Scp1, phosphopeptide, malachite green phosphate absorbance; inhibition, % at 20 µM; 340,000 tested, 0.88% active; AID 493091;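 active = inhibition above about 50% at 20 µM, limit read from the data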
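System: truncated SCP-1 phosphatase (76-261aa); medium: Tris acetate buffer pH 5.5 with MgCl2 and Tween-20; incubation: 45 min room-temperature reaction, 5 min colour, 30 min stabiliser; compound: single 20 µM dose, 1% DMSO; reagent: Phosphorylated 17-residue peptide substrate; read-out: % inhibition at 20 µM; technique: colorimetric free-phosphate detection, absorbance 630 nm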
GRK2 inh – human GRK2 inhibition via aptamer displacement | bead flow cytometry, FAM-aptamer displacement from GRK2 | 330,000 tested, 0.59% active | P25098 | inhibition of aptamer binding, % at 10 µM;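 active = inhibition of aptamer binding above 40%, roughly 3 SD of noise, on plates passing a quality check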;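 note: median bead fluorescence of bound FAM aptamer so fluorescent compounds give negative values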
SUMO1 PPI mod – modulators of human SUMO1-mediated protein-protein interactions; P63165; SUMO1 binding to a labelled peptide, TR-FRET, 1 h; inhibition, % at 20 µM; 360,000 tested, 0.33% active; in the data active = inhibition above about 37%
LMPTP block – blocks human LMPTP phosphatase; inhibition, % at 20 µM; recombinant LMPTP-A, OMFP fluorogenic substrate, fluorescence intensity; P24666; 360,000 tested, 0.22% active;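 active = compounds that cut the enzyme signal by at least half of the control window in the single-dose screen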
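Test system: LMPTP-A phosphatase enzyme. Amount: LMPTP-A at 0.625 nM final in the reaction. Reagent: OMFP substrate, 400 µM final. Times: 50 min at room temperature. Signal: endpoint fluorescence intensity from OMFP dephosphorylation. Read-out basis: % inhibition. Benchmarks: no-enzyme and uninhibited controls.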
STEP block – blocks human striatal-enriched tyrosine phosphatase; P54829; inhibition, % at 20 µM; 360,000 tested, 0.25% active; recombinant STEP, OMFP fluorogenic substrate, fluorescence;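 active = inhibition at 20 µM, scaled per plate between control wells, above about 37%, limit read from the data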
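Test system: STEP tyrosine phosphatase / Reagent: OMFP at 25 µM / Doses: 20 µM, 1% DMSO / Read-out: percent inhibition scaled to no-enzyme and uninhibited-enzyme controls, plate-pattern corrected / Detection: FITC-channel fluorescence of OMFP product / Medium: Bis-Tris buffer pH 6.0, 2.5 mM DTT, 0.005% Tween 20 / Schedule: 20 min at room temperature, dark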
Scp-1 conf – confirmation of human Scp-1 phosphatase inhibitors. 2,500 tested, 61% active. shares compounds with Scp1 inh. inhibition, % at 20 µM. recombinant SCP-1 catalytic domain, phosphate release, malachite green absorbance. AID 540281
MG interference – colorimetric interference in Scp-1 counter-screen. shares compounds with Scp1 inh. Colorimetric interference counterscreen, malachite green absorbance 630 nm. apparent inhibition (interference), % at 20 µM. 2,500 tested, under 10 active. AID 540313;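 note: compounds added after enzyme reaction finished so only phosphate colour detection is probed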
Scp1 DSF – validation of human Scp-1 inhibitors by thermal shift binding | shares compounds with Scp1 inh | Recombinant SCP1, Sypro Orange thermal shift Tm | thermal shift relative to vanadate control, % at 40 µM | 1,500 tested, 25% active;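 active = substances whose mean melting-temperature shift, as a percentage of the reference inhibitor's shift, reaches about 5.3%, limit read from the data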
Hits are given with their value; – = inactive; · = no result given.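 Rule for the calls, unless noted: active = inhibition of at least 30% at 20 µM; inactive = the rest.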

SMILES | DNMT1 block | Scp1 inh | GRK2 inh | SUMO1 PPI mod | LMPTP block | STEP block | Scp-1 conf | MG interference | Scp1 DSF
CCCCOc1ccc(CNC(=O)NS(=O)(=O)c2ccc(OCC(C)C)cc2)cc1 | – | 52 | – | – | – | – | 39 | – | –
CC(NC(=O)CCNS(=O)(=O)c1ccccc1)c1ccccc1 (stereo not drawn) | – | 51 | – | – | – | – | – | – | ·
CN(Cc1cnc2nc(N)nc(N)c2n1)c1ccc(C(=O)NC(CCC(=O)O)C(=O)O)cc1 (stereo not drawn) | – | 61.6 | · | – | – | – | 70.0 | – | –
C[C@H](CO)N1C[C@H](C)[C@@H](CN(C)C(=O)Nc2ccc(C(F)(F)F)cc2)Oc2c(NC(=O)c3ccncc3)cccc2C1=O | – | 88 | – | – | – | – | – | – | ·
Cc1nn(-c2ccc(Cl)c(Cl)c2)c(=O)c2ccccc12 | – | – | – | – | – | – | · | · | ·
CC1(C(=O)NS(=O)(=O)c2ccccc2Cl)CCN1C(=O)CCC1CCCC1 (stereo not drawn) | – | · | · | – | – | – | · | · | ·
CCCc1ccc(C(=O)NNC(=O)c2ccc(Br)cc2)cc1 | – | 94 | – | – | – | – | 81 | – | –
Cc1ccc(C(=O)CSC2=C(C#N)C(c3ccco3)CC(=O)N2)c(C)c1 (stereo not drawn) | 64 | 61 | – | – | – | – | 56 | – | –
Cc1cccc(NC(=O)CSc2nc3[nH]c(=O)cc(O)c3s2)c1 | – | 61 | – | – | – | – | 37 | – | 14
CCOC(=O)C1=C(C)N=c2s/c(=C\c3ccc(C(=O)O)cc3)c(=O)n2C1c1ccc(OC)cc1OC (stereo not drawn) | – | 73 | – | – | – | – | 72 | – | 6.9
COc1cc(C(=O)N/N=C/c2sc(=O)n(-c3ccccc3)c2Cl)cc(OC)c1OC | – | 50.4 | – | – | – | – | – | – | ·
CCN1/C(=C\C=C(C(C)=O)C(C)=O)Sc2ccccc21 | – | – | – | – | – | – | · | · | ·
Cc1ccc(S(=O)(=O)N2CCC(=O)N([C@H](COCc3ccc(Cl)c(Cl)c3)Cc3ccccc3)CC2)cc1 | · | · | · | – | – | · | · | · | ·
CCn1c(SCC(=O)N/N=C/C=C/c2ccco2)nnc1-c1ccccc1 | – | – | – | – | – | – | · | · | ·
COCCN(C(=O)c1cc(-c2ccco2)nc2ccccc12)c1c(N)n(Cc2ccccc2)c(=O)[nH]c1=O | – | 64 | – | – | – | – | 58 | – | –
CC(C)NS(=O)(=O)c1ccc(NC(=O)Cc2cccs2)cc1 | – | – | – | – | – | – | · | · | ·
NC(=O)COc1ccc(-n2cnnn2)cc1 | – | 68 | – | – | – | – | 52 | – | –
O=C(CSc1nnc(SCc2ccccc2Cl)s1)N/N=C/c1c[nH]c2ccccc12 | – | – | – | – | – | – | · | · | ·
Cc1cc(F)cc(-c2cc(C(=O)NCc3ccccn3)[nH]n2)c1 | – | · | · | – | – | – | · | · | ·
Cc1cccc(C)c1NC(=O)CN(C)C(=O)c1ccc2nc[nH]c2c1 | – | 50.0 | – | – | – | – | 55.0 | – | –
CCOc1cc(/C=C/c2cccc[n+]2C)ccc1O | – | 72 | – | – | – | – | – | – | ·
O=C(CSc1n[nH]c(C2CCCC2)n1)NC1CCCC1 | – | 64 | – | – | – | – | – | – | ·
Cn1cnnc1SCC(=O)Nc1ccc(Oc2ccccc2)cc1 | – | – | – | – | – | – | · | · | ·
N#C/C(=C/c1ccc(-c2cccc([N+](=O)[O-])c2)o1)C(=O)Nc1nc(-c2cccs2)cs1 | – | – | · | – | – | – | · | · | ·
COc1ccc(/C=C2\SC(=S)N(CCC(=O)Nc3cccc(C(=O)O)c3)C2=O)cc1 | – | 61 | – | – | – | – | 53 | – | 18
SMILES | DNMT1 block | Scp1 inh | GRK2 inh | SUMO1 PPI mod | LMPTP block | STEP block | Scp-1 conf | MG interference | Scp1 DSF
CCCCCCCCN1CC(Cc2cc3ccccc3c3ccccc23)N(c2ccccc2)c2ccccc2C1=O (stereo not drawn) | · | · | · | – | – | · | · | · | ·
COc1ccc(N=Cc2ccccc2O)cc1 | – | – | · | – | – | – | · | · | ·
CCOc1ccc(-c2cncc3nccn23)cc1 | – | · | · | – | – | – | · | · | ·
O=S(=O)([O-])CCC[n+]1ccc(Oc2ccccc2)cc1 | – | 95 | – | – | – | – | 94 | – | –
Cn1c(NN)nc2c1c(=O)n(Cc1ccccc1)c(=O)n2C | – | 68 | – | – | – | – | 62 | – | 9.4
CC(=O)NC(=Cc1ccccc1)C(=O)N1CCCC1C(=O)O (stereo not drawn) | – | · | · | – | – | – | · | · | ·
CN(C)CCNC(=O)c1ccc2nc([C@@H]3O[C@H](CO)[C@H](O)[C@H](O)[C@H]3O)[nH]c2c1 | – | · | · | – | – | – | · | · | ·
Cn1cnc(S(=O)(=O)N2CCCC(c3cc(C(=O)Nc4ccc(F)c(Cl)c4)no3)C2)c1 (stereo not drawn) | – | · | · | – | – | – | · | · | ·
O=C(N=Nc1c(O)[nH]c2ccc([N+](=O)[O-])cc12)c1ccccc1Cl | – | 99 | – | – | – | 73 | 70 | – | 16
Cc1ccc2nc(-c3ccccc3)c(Cc3ccccc3C(F)(F)F)n2c1 | – | · | · | – | – | – | · | · | ·
O=C(O)CC(Sc1n[nH]c(=S)s1)C(=O)O (stereo not drawn) | – | 79.2 | – | – | – | – | 35.6 | – | –
CCCCCCC(=O)Nc1cc2c(C)cc(=O)oc2cc1C | – | – | – | – | – | – | · | · | ·
C[C@H](CO)N1C[C@H](C)[C@@H](CN(C)C(=O)Nc2ccccc2)Oc2ccc(NC(=O)c3ccncc3)cc2C1=O | – | 75.3 | – | – | – | – | – | – | ·
O=C(CCN1C(=O)/C(=C/c2ccc(F)cc2)SC1=S)Nc1cc([N+](=O)[O-])ccc1O | – | 64.0 | – | – | – | – | 50.1 | – | 7.2
COc1ccc(-c2cccc(CCC(=O)N3CCN(c4cc(C)ccc4C)CC3)c2)cc1 | – | – | – | – | – | – | · | · | ·
O=C(O)c1ccc2c(=O)n(-c3ccccc3)c(=S)[nH]c2c1 | – | 79.0 | – | – | – | – | – | – | ·
Cc1ccc(S(=O)(=O)N2C[C@H]3[C@H]4C(=O)N(Cc5ccccc5)C(=O)[C@H]4CC(=O)[C@H]3[C@@H]2c2ccccc2)cc1 | – | · | · | – | – | – | · | · | ·
O=S1(=O)N=C(N2CCc3ccccc3C2)c2ccccc21 | – | 76 | – | – | – | – | – | – | ·
